Measurements reported in ChEMBL document CHEMBL1240350, “In vitro activity of CEM-101 against Streptococcus pneumoniae and Streptococcus pyogenes with defined macrolide resistance mechanisms” (Antimicrob Agents Chemother, 2010).
Values after ≈ are worked out from the molar mass of the structure shown.

How the values were obtained:
Streptococcus pneumoniae [1] = test: Antibacterial activity against penicillin-susceptible Streptococcus pneumoniae after overnight incubation by agar dilution method; assay type: functional
Outline: (§1)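 Agar dilution on Mueller-Hinton agar supplemented with 5% sheep blood. Inoculum 10^4 CFU/spot, incubated overnight at 35°C in ambient air. Test strains were clinical pneumococcal isolates. S. pneumoniae ATCC 49619 was included as the quality control strain in each run. MIC range, MIC50 and MIC90 were reported for each susceptibility category.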

Streptococcus pneumoniae [2] = test: Antibacterial activity against Streptococcus pneumoniae harboring erm(B) gene after overnight incubation by agar dilution method; assay type: functional
Outline: (§2)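 Clinical isolates collected 1998–2008, with macrolide-resistance genes confirmed by PCR. MICs by agar dilution on Mueller-Hinton agar with 5% sheep blood. Inoculum 10^4 CFU/spot, incubated overnight at 35°C in ambient air. S. pneumoniae ATCC 49619 was the quality-control strain in every run.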

Streptococcus pneumoniae [3] = test: Antibacterial activity against Streptococcus pneumoniae harboring erm(B) and mef(A) gene after overnight incubation by agar dilution method; assay type: functional; outline: as §2
Streptococcus pneumoniae [4] = test: Antibacterial activity against quinolone-susceptible Streptococcus pneumoniae after overnight incubation by agar dilution method; assay type: functional; outline: as §1
Streptococcus pneumoniae [5] = test: Antibacterial activity against quinolone-resistant Streptococcus pneumoniae after overnight incubation by agar dilution method; assay type: functional; outline: as §1
Streptococcus pneumoniae [6] = test: Antibacterial activity against macrolide-resistant Streptococcus pneumoniae harboring mef(A) gene after overnight incubation by agar dilution method; assay type: functional
Outline: (§3)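 Agar dilution MICs on Mueller-Hinton agar with 5% sheep blood. Inoculum 10^4 CFU/spot, incubated overnight at 35°C in ambient air. Clinical S. pneumoniae or group A streptococcal isolates; resistance genotypes (erm(B), erm(A), mef(A)/mef(E)) were assigned by PCR. S. pneumoniae ATCC 49619 served as QC strain in each run. Range, MIC50 and MIC90 reported per phenotype group.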

Streptococcus pneumoniae [7] = test: Antibacterial activity against macrolide-resistant Streptococcus pneumoniae harboring erm(B) and mef(A) gene after overnight incubation by agar dilution method; assay type: functional; outline: as §3
Streptococcus pyogenes [8] = test: Antibacterial activity against macrolide-susceptible Streptococcus pyogenes after overnight incubation by agar dilution method; assay type: functional
Outline: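 Agar dilution on Mueller-Hinton agar supplemented with 5% sheep blood, inoculum 10^4 CFU/spot, read after overnight incubation at 35°C in ambient air. Clinical isolates with defined genotypes; S. pneumoniae ATCC 49619 quality control strain included in each run. MIC50/MIC90 are MICs inhibiting 50% and 90% of isolates.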

Streptococcus pyogenes [9] = test: Antibacterial activity against Streptococcus pyogenes harboring erm(B) gene after overnight incubation by agar dilution method; assay type: functional; outline: as §2
Streptococcus pyogenes [10] = test: Antibacterial activity against Streptococcus pyogenes harboring mutation in L4 ribosomal protein after overnight incubation by agar dilution method; assay type: functional; outline: as §2
Streptococcus pyogenes [11] = test: Antibacterial activity against macrolide-resistant Streptococcus pyogenes harboring erm(A) gene after overnight incubation by agar dilution method; assay type: functional; outline: as §3
Streptococcus pneumoniae [12] = test: Antibacterial activity against macrolide-resistant Streptococcus pneumoniae 24 harboring erm(B) gene after 14 passages and 10 compound-free subculturing by retest method; assay type: functional
Outline: (§4)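 Multistep selection by daily serial passage in subinhibitory drug concentrations. Medium was cation-adjusted Mueller-Hinton broth plus 5% lysed horse blood. Each day the next inoculum came from the tube 1–2 dilutions below the MIC whose turbidity matched the growth control, for up to 50 days. Clone MICs by CLSI macrodilution; identity to the parent confirmed by SmaI PFGE.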

Streptococcus pneumoniae [13] = test: Antibacterial activity against macrolide-resistant Streptococcus pneumoniae 3665 harboring mef(A) gene after 26 passages and 10 compound-free subculturing by retest method; assay type: functional
Streptococcus pneumoniae [14] = test: Antibacterial activity against macrolide-resistant Streptococcus pneumoniae 1076 harboring erm(B) and mef(A) gene after 18 passages and 10 compound-free subculturing by retest method; assay type: functional; outline: as §4
Streptococcus pneumoniae [15] = test: Antibacterial activity against macrolide-resistant Streptococcus pneumoniae 2686 harboring mutation in L4 ribosomal protein after 22 passages and 10 compound-free subculturing by retest method; assay type: functional
Streptococcus pneumoniae [16] = test: Antibacterial activity against macrolide-resistant Streptococcus pneumoniae 24 harboring erm(B) gene after overnight incubation by agar dilution method; assay type: functional
Streptococcus pneumoniae [17] = test: Antibacterial activity against macrolide-susceptible Streptococcus pneumoniae 7127 harboring S20N mutation in L4 ribosomal protein and A105V mutation in L22 ribosomal protein after 29 passages and 10 compound-free subculturing by retest method; assay type: functional
Streptococcus pneumoniae [18] = test: Antibacterial activity against macrolide-susceptible Streptococcus pneumoniae 7127 harboring S20N mutation in L4 ribosomal protein and A105V mutation in L22 ribosomal protein after 38 passages and 10 compound-free subculturing by retest method; assay type: functional
Streptococcus pneumoniae [19] = test: Antibacterial activity against macrolide-resistant Streptococcus pneumoniae 2686 harboring mutation in L4 ribosomal protein after overnight incubation by agar dilution method; assay type: functional
Streptococcus pyogenes [20] = test: Antibacterial activity against macrolide-susceptible Streptococcus pyogenes 2132 after overnight incubation by agar dilution method
Streptococcus pyogenes [21] = test: Antibacterial activity against macrolide-resistant Streptococcus pyogenes 2368 harboring erm(B) gene after overnight incubation by agar dilution method
Streptococcus pyogenes [22] = test: Antibacterial activity against macrolide-susceptible Streptococcus pyogenes 2132 after 50 passages following overnight incubation by agar dilution method
Streptococcus pyogenes [23] = test: Antibacterial activity against macrolide-resistant Streptococcus pyogenes 2368 harboring erm(B) gene after 6 passages and 10 compound-free subculturing by retest method
Streptococcus pyogenes [24] = test: Antibacterial activity against macrolide-resistant Streptococcus pyogenes 2094 harboring erm(A) gene after 43 passages and 10 compound-free subculturing by retest method
Streptococcus pyogenes [25] = test: Antibacterial activity against macrolide-resistant Streptococcus pyogenes 2094 harboring erm(A) gene after 22 passages and 10 compound-free subculturing by retest method
Streptococcus pyogenes [26] = test: Antibacterial activity against macrolide-resistant Streptococcus pyogenes 237 harboring mutation in L4 ribosomal protein after overnight incubation by agar dilution method
Streptococcus pyogenes [27] = test: Antibacterial activity against macrolide-resistant Streptococcus pyogenes 2011 harboring mef(A) gene after 50 passages following overnight incubation by agar dilution method
Streptococcus pneumoniae [28] = test: Antibacterial activity against penicillin-resistant Streptococcus pneumoniae after overnight incubation by agar dilution method; assay type: functional; outline: as §1
Streptococcus pneumoniae [29] = test: Antibacterial activity against Streptococcus pneumoniae harboring mutation in L4 ribosomal protein after overnight incubation by agar dilution method; assay type: functional; outline: as §2
Streptococcus pyogenes [30] = test: Antibacterial activity against macrolide-resistant Streptococcus pyogenes 2011 harboring mef(A) gene after overnight incubation by agar dilution method
Streptococcus pyogenes [31] = test: Antibacterial activity against macrolide-resistant Streptococcus pyogenes 237 harboring mutation in L4 ribosomal protein after 50 passages following overnight incubation by agar dilution method

CC[C@H]1OC(=O)[C@@](C)(F)C(=O)[C@H](C)[C@@H](O[C@@H]2O[C@H](C)C[C@H](N(C)C)[C@H]2O)[C@](C)(OC)C[C@@H](C)C(=O)[C@H](C)[C@H]2N(CCCCn3cc(-c4cccc(N)c4)nn3)C(=O)O[C@]12C [SOLITHROMYCIN]
MIC50 (Streptococcus pneumoniae [1]): 0.03 µg/mL (≈ 0.0355 µM) | MIC90 (Streptococcus pneumoniae [1]): 0.125 µg/mL (≈ 0.148 µM) | MIC50 (Streptococcus pneumoniae [2]): 0.03 µg/mL (≈ 0.0355 µM) | MIC90 (Streptococcus pneumoniae [2]): 0.5 µg/mL (≈ 0.592 µM) | MIC50 (Streptococcus pneumoniae [3]): 0.125 µg/mL (≈ 0.148 µM) | MIC90 (Streptococcus pneumoniae [3]): 0.25 µg/mL (≈ 0.296 µM) | MIC50 (Streptococcus pneumoniae [4]): 0.03 µg/mL (≈ 0.0355 µM) | MIC90 (Streptococcus pneumoniae [4]): 0.25 µg/mL (≈ 0.296 µM) | MIC50 (Streptococcus pneumoniae [5]): 0.008 µg/mL (≈ 0.00947 µM) | MIC90 (Streptococcus pneumoniae [5]): 0.06 µg/mL (≈ 0.071 µM) | MIC50 (Streptococcus pneumoniae [6]): 0.03 µg/mL (≈ 0.0355 µM) | MIC90 (Streptococcus pneumoniae [6]): 0.125 µg/mL (≈ 0.148 µM) | MIC50 (Streptococcus pneumoniae [7]): 0.125 µg/mL (≈ 0.148 µM) | MIC90 (Streptococcus pneumoniae [7]): 0.25 µg/mL (≈ 0.296 µM) | MIC50 (Streptococcus pyogenes [8]): 0.015 µg/mL (≈ 0.0178 µM) | MIC90 (Streptococcus pyogenes [8]): 0.03 µg/mL (≈ 0.0355 µM) | MIC50 (Streptococcus pyogenes [9]): 0.5 µg/mL (≈ 0.592 µM) | MIC90 (Streptococcus pyogenes [9]): 1 µg/mL (≈ 1.18 µM) | MIC (Streptococcus pyogenes [10]): 0.06 µg/mL (≈ 0.071 µM) | MIC50 (Streptococcus pyogenes [11]): 0.03 µg/mL (≈ 0.0355 µM) | MIC90 (Streptococcus pyogenes [11]): 0.125 µg/mL (≈ 0.148 µM) | MIC (Streptococcus pneumoniae [12]): 0.06 µg/mL (≈ 0.071 µM) | MIC (Streptococcus pneumoniae [12]; Streptococcus pneumoniae, 24, read-out: MIC): 0.06 µg/mL (≈ 0.071 µM) | MIC (Streptococcus pneumoniae [13]): 0.06 µg/mL (≈ 0.071 µM) | MIC (Streptococcus pneumoniae [14]): 32 µg/mL (≈ 37.9 µM) | MIC (Streptococcus pneumoniae [15]): 1 µg/mL (≈ 1.18 µM) | MIC (Streptococcus pneumoniae [16]): 0.004 µg/mL (≈ 0.00473 µM) | MIC (Streptococcus pneumoniae [17]): 0.016 µg/mL (≈ 0.0189 µM) | MIC (Streptococcus pneumoniae [18]): 0.008 µg/mL (≈ 0.00947 µM) | MIC (Streptococcus pneumoniae [19]): 0.03 µg/mL (≈ 0.0355 µM) | MIC (Streptococcus pyogenes [20]): 8 ng/mL (≈ 0.00947 µM) | MIC (Streptococcus pyogenes [21]): 1 µg/mL (≈ 1.18 µM) | MIC (Streptococcus pyogenes [22]): 0.016 µg/mL (≈ 0.0189 µM) | MIC (Streptococcus pyogenes [23]): 0.5 µg/mL (≈ 0.592 µM) | MIC (Streptococcus pyogenes [24]): 0.25 µg/mL (≈ 0.296 µM) | MIC (Streptococcus pyogenes [25]): 0.03 µg/mL (≈ 0.0355 µM) | MIC (Streptococcus pyogenes [26]): 0.03 µg/mL (≈ 0.0355 µM) | MIC (Streptococcus pyogenes [27]): 0.125 µg/mL (≈ 0.148 µM)

CC[C@H]1OC(=O)[C@H](C)C(=O)[C@H](C)[C@@H](O[C@@H]2O[C@H](C)C[C@H](N(C)C)[C@H]2O)[C@](C)(OC)C[C@@H](C)C(=O)[C@H](C)[C@H]2N(CCCCn3cnc(-c4cccnc4)c3)C(=O)O[C@]12C [TELITHROMYCIN]
MIC50 (Streptococcus pneumoniae [1]): 0.06 µg/mL (≈ 0.0739 µM) | MIC90 (Streptococcus pneumoniae [1]): 0.25 µg/mL (≈ 0.308 µM) | MIC50 (Streptococcus pneumoniae [28]): 0.125 µg/mL (≈ 0.154 µM) | MIC90 (Streptococcus pneumoniae [28]): 0.5 µg/mL (≈ 0.616 µM) | MIC50 (Streptococcus pneumoniae [2]): 0.06 µg/mL (≈ 0.0739 µM) | MIC90 (Streptococcus pneumoniae [2]): 1 µg/mL (≈ 1.23 µM) | MIC50 (Streptococcus pneumoniae [3]): 0.5 µg/mL (≈ 0.616 µM) | MIC90 (Streptococcus pneumoniae [3]): 1 µg/mL (≈ 1.23 µM) | MIC50 (Streptococcus pneumoniae [29]): 0.125 µg/mL (≈ 0.154 µM) | MIC90 (Streptococcus pneumoniae [29]): 0.25 µg/mL (≈ 0.308 µM) | MIC50 (Streptococcus pneumoniae [4]): 0.125 µg/mL (≈ 0.154 µM) | MIC90 (Streptococcus pneumoniae [4]): 0.5 µg/mL (≈ 0.616 µM) | MIC50 (Streptococcus pneumoniae [5]): 0.03 µg/mL (≈ 0.0369 µM) | MIC90 (Streptococcus pneumoniae [5]): 0.125 µg/mL (≈ 0.154 µM) | MIC50 (Streptococcus pneumoniae [6]): 0.125 µg/mL (≈ 0.154 µM) | MIC90 (Streptococcus pneumoniae [6]): 0.25 µg/mL (≈ 0.308 µM) | MIC50 (Streptococcus pneumoniae [7]): 0.5 µg/mL (≈ 0.616 µM) | MIC90 (Streptococcus pneumoniae [7]): 1 µg/mL (≈ 1.23 µM) | MIC50 (Streptococcus pyogenes [8]): 0.06 µg/mL (≈ 0.0739 µM) | MIC90 (Streptococcus pyogenes [8]): 0.06 µg/mL (≈ 0.0739 µM) | MIC50 (Streptococcus pyogenes [9]): 8 µg/mL (≈ 9.85 µM) | MIC90 (Streptococcus pyogenes [9]): 16 µg/mL (≈ 19.7 µM) | MIC (Streptococcus pyogenes [10]): 0.06 µg/mL (≈ 0.0739 µM) | MIC50 (Streptococcus pyogenes [11]): 0.06 µg/mL (≈ 0.0739 µM) | MIC90 (Streptococcus pyogenes [11]): 0.125 µg/mL (≈ 0.154 µM) | MIC (Streptococcus pneumoniae [13]): 0.06 µg/mL (≈ 0.0739 µM) | MIC (Streptococcus pneumoniae [14]): 32 µg/mL (≈ 39.4 µM) | MIC (Streptococcus pneumoniae [15]): 0.25 µg/mL (≈ 0.308 µM) | MIC (Streptococcus pneumoniae [16]): 0.25 µg/mL (≈ 0.308 µM) | MIC (Streptococcus pneumoniae [17]): 0.016 µg/mL (≈ 0.0197 µM) | MIC (Streptococcus pneumoniae [18]): 0.03 µg/mL (≈ 0.0369 µM) | MIC (Streptococcus pneumoniae [19]): 0.06 µg/mL (≈ 0.0739 µM) | MIC (Streptococcus pyogenes [20]): 8 ng/mL (≈ 0.00985 µM) | MIC (Streptococcus pyogenes [21]): 8 µg/mL (≈ 9.85 µM) | MIC (Streptococcus pyogenes [30]): 0.5 µg/mL (≈ 0.616 µM) | MIC (Streptococcus pyogenes [22]): 0.03 µg/mL (≈ 0.0369 µM) | MIC (Streptococcus pyogenes [23]): > 64 µg/mL | MIC (Streptococcus pyogenes [24]): 0.5 µg/mL (≈ 0.616 µM) | MIC (Streptococcus pyogenes [25]): 0.125 µg/mL (≈ 0.154 µM) | MIC (Streptococcus pyogenes [26]): 0.06 µg/mL (≈ 0.0739 µM) | MIC (Streptococcus pyogenes [27]): 1 µg/mL (≈ 1.23 µM) | MIC (Streptococcus pyogenes [31]): 0.125 µg/mL (≈ 0.154 µM)
